Reference: ChEMBL document CHEMBL5143726, “Neutrophil Elastase-Activatable Prodrugs Based on an Alkoxyamine Platform to Deliver Alkyl Radicals Cytotoxic to Tumor Cells” (J Med Chem, 2022)
Active and inactive are the calls of the source. No cut-off for these calls is given here. Where a SMILES comes first, the peptide text is derived from it.

Assays:
U-87 MG [1] = assay: Cytotoxicity against human U87 cells assessed as reduction in cell viability at 400 uM measured after 48 hrs in absence of human neutrophil elastase by PrestoBlue reagent based assay; format: functional; conditions: U-87MG ATCC
Procedure, shortened: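 U87 glioblastoma cells grown 48 h in DMEM/10% FBS, then switched to serum-free DMEM; prodrug (400 μM) added without elastase, serum restored to 10% after 1 h, cells kept 48 h at 37 °C. Viability by resazurin (PrestoBlue) reduction, 30 min at 37 °C, fluorescence ex 560/em 590 nm.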

U-87 MG [2] = assay: Cytotoxicity against human U87 cells assessed as reduction in cell viability measured after 24 to 72 hrs in presence of human neutrophil elastase by PrestoBlue reagent based assay; format: functional, U-87MG ATCC; conditions: dose 100-400 µM, time 24-72 hrs; for CC50: read-out: LC50 (the source's name); for Activity: U-87MG ATCC, DDE = dose-dependent effect
Procedure, shortened: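 U87 cells cultured 48 h, medium changed to serum-free DMEM; prodrug (0–400 μM) plus human neutrophil elastase 0.68 μM added, 1 h incubation, then 10% serum added to stop enzyme and cells held 24, 48 or 72 h. Viability via resazurin (PrestoBlue), 30 min at 37 °C, fluorescence ex 560/em 590 nm.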

[3] = Prodrug activation assessed as human neutrophil elastase mediated TEMPO release by EPR spectometric analysis
Procedure, shortened: (§1)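 Human neutrophil elastase (20 nM final) with prodrug (300 μM final) in 50 mM HEPES, 150 mM NaCl, 5 mM CaCl2, 0.05% IGEPAL, pH 7.4, in capillaries at 37 °C; released stable nitroxide (TEMPO or DBNO) quantified by EPR against internal spectrometer calibration.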

U-87 MG [4] = assay: Induction of apoptosis in human U87 cells assessed as activation of caspase3/7 at 75 to 250 uM measured after 48 hrs in presence of human neutrophil elastase by luminescence based multimode microplate reader assay; format: functional, cell-based; conditions: U-87MG ATCC, dose 75-250 µM
Procedure, shortened: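 U87 cells in serum-free DMEM given alkoxyamine (75, 150, 250 μM) plus HNE 0.68 μM for 1 h, then 10% serum added; sampled at 1, 3, 7, 24, 48 h. Caspase 3/7 read by lytic luminogenic substrate reagent, 15 min at room temperature, luminescence. Controls: HNE alone, cells alone, doxorubicin 2 μM.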

U-87 MG [5] = assay: Induction of apoptosis in human U87 cells assessed as phosphatidylserine translocation at 75 to 250 uM measured after 48 hrs in presence of human neutrophil elastase; format: functional, cell-based; conditions: U-87MG ATCC, dose 75-250 µM
Procedure, shortened: (§2)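 Serum-free U87 exposure to alkoxyamine 75, 150 or 250 μM with HNE 0.68 μM for 1 h, then 10% serum; followed 1–48 h. Live-cell RealTime-Glo reagent added, 60 min at 37 °C: annexin V phosphatidylserine binding by luminescence, membrane loss by cell-impermeant DNA dye fluorescence (ex 485/em 530 nm). Controls: HNE alone, untreated cells, doxorubicin 2 μM.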

U-87 MG [6] = assay: Induction of apoptosis in human U87 cells assessed as reduction in cell membrane integrity at 75 to 250 uM measured after 48 hrs in presence of human neutrophil elastase; format: functional, cell-based; conditions: U-87MG ATCC, dose 75-250 µM; procedure, shortened: as §2
U-87 MG [7] = assay: Cytotoxicity against human U87 cells assessed as cell viability at 100 to 400 uM measured after 24 to 72 hrs in absence of human neutrophil elastase by PrestoBlue reagent based assay; format: functional, U-87MG ATCC; conditions: dose 100-400 µM, time 24-72 hrs
Procedure, shortened: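 U87 glioblastoma (DMEM, 10% FBS, 37 °C, 5% CO2) seeded 48 h, medium swapped to serum-free DMEM; prodrug 0–400 μM added without elastase, 1 h, then 10% serum restored; incubation 24, 48 or 72 h. Viability by resazurin-to-resorufin conversion (PrestoBlue, 1/10 volume, 30 min 37 °C), fluorescence ex 560/em 590 nm.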

[8] = Prodrug activation assessed as urokinase mediated TEMPO release
[9] = Prodrug activation assessed as human neutrophil elastase mediated DBNO release by EPR spectometric analysis; procedure, shortened: as §1

Which Activity (U-87 MG [1]) does the source give for `CC(ON1C(C)(C)CCCC1(C)C)c1ccc(OC(=O)[C@@H](NC(=O)[C@@H]2CCCN2C(=O)[C@H](C)NC(=O)[C@H](C)NC(=O)CCC(=O)O)C(C)C)cc1` (some centres not stated) (HELM PEPTIDE1{[O=C(O)CCC(=O)[*:2]].A.A.P.V.[CC(ON1C(C)(C)CCCC1(C)C)c1ccc(O[*:1])cc1]}$$$$V2.0) here?
Its Activity is “Active”.

What about the CC50 (U-87 MG [2]) of the same compound?
The CC50 was 150 µM.

And the Drug metabolism [3]?
Its Drug metabolism is “Metabolite_Detected”.

With `CC(ON1C(C)(C)CCCC1(C)C)c1ccc(NC(=O)[C@@H](NC(=O)[C@@H]2CCCN2C(=O)[C@H](C)NC(=O)[C@H](C)NC(=O)CCC(=O)O)C(C)C)cc1` (some centres not stated) (HELM PEPTIDE1{[O=C(O)CCC(=O)[*:2]].A.A.P.V.[CC(ON1C(C)(C)CCCC1(C)C)c1ccc(N[*:1])cc1]}$$$$V2.0) as the compound, how does the Activity (U-87 MG [2]) read?
The Activity was “Dde”.

What about the CC50 (U-87 MG [2]) of the same compound?
Its CC50 is 150 µM.

What about the Activity (U-87 MG [4]) of the same compound?
The Activity was “Active”.

What about the Activity (U-87 MG [5]) of the same compound?
Its Activity is “Active”.

And the Activity (U-87 MG [6])?
Its Activity is “Active”.

And the Activity (U-87 MG [7])?
The Activity was 100%.

What about the Drug metabolism [3] of the same compound?
Its Drug metabolism is “Metabolite_Detected”.

What about the Drug metabolism [8] of the same compound?
The Drug metabolism was “Metabolite_Notdetected”.

With `CC(ON(C(C)(C)C)C(C)(C)C)c1ccc(OC(=O)[C@@H](NC(=O)[C@@H]2CCCN2C(=O)[C@H](C)NC(=O)[C@H](C)NC(=O)CCC(=O)O)C(C)C)cc1` (some centres not stated) (HELM PEPTIDE1{[O=C(O)CCC(=O)[*:2]].A.A.P.V.[CC(ON(C(C)(C)C)C(C)(C)C)c1ccc(O[*:1])cc1]}$$$$V2.0) as the compound, how does the Activity (U-87 MG [2]) read?
Its Activity is “Dde”.

And the CC50 (U-87 MG [2])?
The CC50 was 150 µM.

What about the Drug metabolism [9] of the same compound?
The Drug metabolism was “Metabolite_Detected”.

Which Activity (U-87 MG [2]) does the source give for `CC(ON(C(C)(C)C)C(C)(C)C)c1ccc(NC(=O)[C@@H](NC(=O)[C@@H]2CCCN2C(=O)[C@H](C)NC(=O)[C@H](C)NC(=O)CCC(=O)O)C(C)C)cc1` (some centres not stated) (HELM PEPTIDE1{[O=C(O)CCC(=O)[*:2]].A.A.P.V.[CC(ON(C(C)(C)C)C(C)(C)C)c1ccc(N[*:1])cc1]}$$$$V2.0) here?
The Activity was “Dde”.

What about the CC50 (U-87 MG [2]) of the same compound?
Its CC50 is 150 µM.

And the Drug metabolism [9]?
The Drug metabolism was “Metabolite_Detected”.
